Compounds with a hit are over-represented: about 3.8% of the library has one in this group of screens.
DENV2 CPE = DENV2-induced cell death inhibition; 1.7% of 350,000 active; DENV2-infected cells, cytopathic effect rescue, plate reader; CPE inhibition, % at 9.99 µM; in the data active = CPE inhibition above about 20%, passing the limit was not always enough; inconclusive = no clear call, values can overlap the other calls; tested in BHK-21 cells;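 note: 0% = median of neutral control wells and 100% = median of positive control wells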
SIRT5 inh = inhibitors of human sirtuin-5 desuccinylase | Q9NXA8 | Purified SirT5, succinyl-peptide AMC, trypsin-coupled fluorescence | inhibition, % at 15 µM | 1.1% of 330,000 active | AID 652115; in the data active = inhibition above about 15%; inconclusive = no clear call, values can overlap the other calls
Target sequence (Q9NXA8 whole entry, looked up): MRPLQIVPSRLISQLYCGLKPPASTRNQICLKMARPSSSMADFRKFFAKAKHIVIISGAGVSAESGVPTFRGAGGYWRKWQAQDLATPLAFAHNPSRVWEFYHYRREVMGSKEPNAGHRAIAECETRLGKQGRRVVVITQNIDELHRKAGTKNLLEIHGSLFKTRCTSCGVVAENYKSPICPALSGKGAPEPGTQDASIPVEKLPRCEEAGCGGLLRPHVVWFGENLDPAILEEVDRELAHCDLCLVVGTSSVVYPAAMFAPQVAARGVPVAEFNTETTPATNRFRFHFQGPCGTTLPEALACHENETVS
Xi reactivation = reactivates the inactive X chromosome in mouse fibroblasts; XiGFP mouse fibroblasts, % GFP-positive cells imaging, 3 d; cells co-treated with 5-aza-dC sensitizer; scaled so ellipticine positive control = 100%; 0.055% of 360,000 active; activation, % at 7.58 µM; AID 743238;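 active = mean normalized replicate activation at least 10% and every replicate at or above 10%; inconclusive = only one of the two criteria met; inactive = mean below 10% and not all replicates reach 10%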;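 note: 0% = median of on-plate neutral control wells and 100% = ellipticine 6 µM median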
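Assay system: SV40-immortalized XiGFP fibroblast cells, line 68-5-11; buffer or medium: DMEM plus 5-aza-dC sensitizer; compound: one concentration, pinned; timing: compounds 3 days, fix/stain 15 min at room temperature; benchmarks: positive control ellipticine, 6 µM final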
ARNT-TACC3 inh = disruptors of human ARNT/TACC3 interaction. Q9Y6A5. inhibition, % at 9.99 µM. AlphaScreen His-ARNT PAS-B/GST-TACC3 binding, luminescence; TACC3 fragment carries E629A point mutation. 0.66% of 390,000 active;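 active = mean inhibition of replicates at least 50% and at least half of replicates each reaching 50%; inconclusive = half or more replicates reach 50% but mean below 50%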;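 note: 0% = complete ARNT plus TACC3 wells and 100% = ARNT alone without TACC3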
FN deposit inh = fibronectin deposition inhibition; AH1F fibroblasts, Alexa488-fibronectin deposition fluorescence, overnight; inhibition, % at 12.6 µM; 0.086% of 350,000 active; AID 743247;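 active = mean inhibition across replicates of 30% or more, regardless of how many single replicates reach that level; inconclusive = mean under 30% yet at least half of replicates reach 30%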;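 note: positive control wells lacked labelled fibronectin entirely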
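Schedule: 1 h cell adhesion before compound, then overnight fibronectin incubation; test system: AH1F fibroblast monolayer depositing Alexa488-labelled fibronectin into matrix; quantity: 10000 AH1F cells per well; probe or stimulus: fluorescent fibronectin at 24 nM final; signal: fluorescence, ex 485 nm, em 525 nm; evaluation: percent inhibition as loss of matrix-bound fibronectin fluorescence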
FGF22 binding = FGF22 (human) thermal shift binding; recombinant FGF22 thermal shift, SYPRO orange fluorescence; percent of sucrose octasulfate shift, DMSO zero; activity (Tm shift, normalised), % at 9.99 µM; 1.5% of 340,000 active; AID 651658;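 active = mean Tm shift, scaled 0 neutral to 100 positive control, at about 1.3% or above, every replicate too, limit read from the data; inconclusive = no clear call, values can overlap the other calls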
Target sequence (Q9HCT0 whole entry, looked up): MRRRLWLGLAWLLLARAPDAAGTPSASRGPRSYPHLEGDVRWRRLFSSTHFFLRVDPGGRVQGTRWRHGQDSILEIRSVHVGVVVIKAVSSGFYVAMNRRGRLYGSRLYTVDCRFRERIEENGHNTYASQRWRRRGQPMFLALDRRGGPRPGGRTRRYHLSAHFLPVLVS
* hit, by the source's call.

Results for COc1ccc(NC(=O)Nc2ccc3c(c2)C(=O)N([C@@H](C)CO)C[C@@H](C)[C@H](CN(C)C(=O)Nc2cccc4ccccc24)OCCCC[C@H](C)O3)cc1 ?
DENV2 CPE: 1; SIRT5 inh: 20*; Xi reactivation: 0; ARNT-TACC3 inh: -11; FN deposit inh: 3; FGF22 binding: 0

Results for COCC(=O)Nc1ccc2c(c1)C(=O)N(C)C[C@@H](OC)[C@H](C)CN(Cc1cncnc1)[C@@H](C)CO2 ?
DENV2 CPE: 21*; SIRT5 inh: -1; Xi reactivation: 1; ARNT-TACC3 inh: -6; FN deposit inh: -11; FGF22 binding: 0

What do the screens show for `O=C(c1ccc(F)cc1)N1CCCCN2[C@H](CO)[C@H](c3ccc(C#CC4(O)CCCC4)cc3)[C@H]2C1`?
DENV2 CPE: -6; SIRT5 inh: -3; Xi reactivation: 0; ARNT-TACC3 inh: 0; FGF22 binding: 0

How did CN(C)C(=O)c1cccc(-c2ccccc2[C@H]2[C@@H](CO)N(C(=O)C3CCCCC3)[C@H]2C#N)c1 do in these assays?
DENV2 CPE: 9; SIRT5 inh: 3; Xi reactivation: 0; FN deposit inh: -2; FGF22 binding: 0

Results for CO[C@H]1CN(C)C(=O)c2cc(NC(=O)c3ccccc3)ccc2OC[C@H](C)N(C)C[C@H]1C ?
DENV2 CPE: 6; SIRT5 inh: 1; Xi reactivation: 0; ARNT-TACC3 inh: -7; FN deposit inh: 6; FGF22 binding: 0

How did O=C(c1ccc2c(c1)OCO2)N1CC2(C1)[C@H](c1ccccc1)[C@H](CO)N2C(=O)C1CCC1 do in these assays?
DENV2 CPE: 6; SIRT5 inh: -2; Xi reactivation: 0; FGF22 binding: 0

Results for CC1(C)Oc2cc3oc(-c4cc(O)cc(O)c4)cc3cc2CC1O (configuration not stated) ?
DENV2 CPE: 1; SIRT5 inh: -15; ARNT-TACC3 inh: 3; FGF22 binding: 1

How did Cc1cc(C)nc(SCCn2c(N3CC(C)OC(C)C3)nc3c2c(=O)n(C)c(=O)n3C)n1 (configuration not stated) do in these assays?
DENV2 CPE: -3; SIRT5 inh: -4; Xi reactivation: 0; ARNT-TACC3 inh: 0; FN deposit inh: 0; FGF22 binding: 44*

What do the screens show for `C[C@H]1CN(C)C(=O)Cc2cc(NS(C)(=O)=O)ccc2O[C@H]1CN(C)S(C)(=O)=O`?
Xi reactivation: 0; FN deposit inh: 11

Results for Nc1ccc(NC(=O)c2ccco2)c(Cl)c1 ?
SIRT5 inh: -2; Xi reactivation: 0; ARNT-TACC3 inh: 3; FN deposit inh: 4; FGF22 binding: 44*

What do the screens show for `CCC(=O)Nc1ccc2c(c1)OC[C@@H](C)N(CC1CCCCC1)C[C@@H](C)[C@@H](OC)CN(C)C2=O`?
Xi reactivation: 0; ARNT-TACC3 inh: -5; FN deposit inh: 10

How did COc1ccc(CN2C[C@@H](C)[C@H](OC)CN(C)C(=O)c3ccc(NC(=O)C4CC4)cc3OC[C@H]2C)cc1 do in these assays?
DENV2 CPE: 10; SIRT5 inh: -3; Xi reactivation: 0; ARNT-TACC3 inh: 6; FN deposit inh: 2; FGF22 binding: 0

Results for CCC(C(=O)Nc1c(C)cccc1C)n1c(-c2cnc(C)cn2)nc2ccccc21 (configuration not stated) ?
DENV2 CPE: 3; SIRT5 inh: 5; Xi reactivation: 0; FN deposit inh: -3; FGF22 binding: 0

How did Cc1ccc(OCCNC(=O)/C=C/c2ccccc2)cc1 do in these assays?
DENV2 CPE: 28*; SIRT5 inh: -2; Xi reactivation: 0; ARNT-TACC3 inh: -11; FN deposit inh: 0; FGF22 binding: 0

Results for CCOC(=O)[C@]12CCC=C1N(CCC1=CCCCC1)C(=O)[C@H](CC(=O)NCCCCc1ccccc1)C2 ?
DENV2 CPE: 85*; SIRT5 inh: 1; Xi reactivation: 0; FN deposit inh: -3; FGF22 binding: 0

How did CC=Cc1ccc2n(c1=O)C[C@@H]1[C@@H](CO)[C@H](C(=O)NCC(F)(F)F)[C@H]2N1C(C)=O (mixture of isomers) do in these assays?
DENV2 CPE: 76*; SIRT5 inh: -18; Xi reactivation: 0; ARNT-TACC3 inh: -22; FGF22 binding: 0

What do the screens show for `CCOc1ccccc1-n1c(SCC(=O)N2CCCc3ccccc32)nnc1-c1cccnc1`?
Xi reactivation: 0; ARNT-TACC3 inh: -1; FN deposit inh: 2

Results for O=C(NCc1ccncc1)c1ccc(Cl)c(S(=O)(=O)N2CCCCC2)c1 ?
DENV2 CPE: -2; SIRT5 inh: 18*; Xi reactivation: 0; ARNT-TACC3 inh: 5; FN deposit inh: 0; FGF22 binding: 0

Results for OCC[C@@H]1C[C@H](O)[C@@H](O)[C@@]2(Cc3ccccc3CCO2)O1 ?
DENV2 CPE: inconclusive; SIRT5 inh: 4; Xi reactivation: 0; ARNT-TACC3 inh: -1; FN deposit inh: 0; FGF22 binding: 0

What do the screens show for `CN1CCN(C(c2ccc(F)cc2)c2ccc3cccnc3c2O)CC1` (configuration not stated)?
ARNT-TACC3 inh: 8

Results for C[C@@H]1CN([C@H](C)CO)C(=O)c2cc(C3=CCCCC3)cnc2O[C@H]1CN(C)C(=O)c1ccccn1 ?
DENV2 CPE: -11; SIRT5 inh: 4; Xi reactivation: -1; ARNT-TACC3 inh: 2; FN deposit inh: -9; FGF22 binding: 0

How did Cc1ccc(S(=O)(=O)Nc2ccc3c(c2)C(=O)N([C@@H](C)CO)C[C@@H](C)[C@H](CN(C)Cc2ccc(C(=O)O)cc2)OCCCC[C@@H](C)O3)cc1 do in these assays?
DENV2 CPE: 8; SIRT5 inh: 1; Xi reactivation: 0; ARNT-TACC3 inh: -1; FN deposit inh: 1

Results for CCS(=O)(=O)N1CC2(C1)CN(S(=O)(=O)c1cn(C)cn1)[C@H](CO)c1[nH]c3cc(OC)ccc3c12 ?
DENV2 CPE: -10; SIRT5 inh: -1; Xi reactivation: 0; FN deposit inh: 0; FGF22 binding: 0

What do the screens show for `O=C(Nc1cccc(F)c1)N1CC(=O)N2[C@H](C1)[C@@H](c1ccc(-c3cccc(F)c3)cc1)[C@@H]2CO`?
DENV2 CPE: -1; SIRT5 inh: 16*; Xi reactivation: 0; FN deposit inh: -10
